We go through six compounds from ChEMBL document CHEMBL5143735, “Design, Synthesis, and Characterization of [18F]mG2P026 as a High-Contrast PET Imaging Ligand for Metabotropic Glutamate Receptor 2” (J Med Chem, 2022).

For data set [1], the target named is Metabotropic glutamate receptor 1 (Homo sapiens, UniProt Q13255). As to the kind of experiment: Agonist activity at mGlu1 receptor (unknown origin) expressed in human Flp-In-T-REx-293 cells by Ca2+ mobilization assay. A general note: Calcium flux is commonly read through the fluorescence of an indicator in the cells.
Metabotropic glutamate receptor 1, sequence (Q13255 whole entry): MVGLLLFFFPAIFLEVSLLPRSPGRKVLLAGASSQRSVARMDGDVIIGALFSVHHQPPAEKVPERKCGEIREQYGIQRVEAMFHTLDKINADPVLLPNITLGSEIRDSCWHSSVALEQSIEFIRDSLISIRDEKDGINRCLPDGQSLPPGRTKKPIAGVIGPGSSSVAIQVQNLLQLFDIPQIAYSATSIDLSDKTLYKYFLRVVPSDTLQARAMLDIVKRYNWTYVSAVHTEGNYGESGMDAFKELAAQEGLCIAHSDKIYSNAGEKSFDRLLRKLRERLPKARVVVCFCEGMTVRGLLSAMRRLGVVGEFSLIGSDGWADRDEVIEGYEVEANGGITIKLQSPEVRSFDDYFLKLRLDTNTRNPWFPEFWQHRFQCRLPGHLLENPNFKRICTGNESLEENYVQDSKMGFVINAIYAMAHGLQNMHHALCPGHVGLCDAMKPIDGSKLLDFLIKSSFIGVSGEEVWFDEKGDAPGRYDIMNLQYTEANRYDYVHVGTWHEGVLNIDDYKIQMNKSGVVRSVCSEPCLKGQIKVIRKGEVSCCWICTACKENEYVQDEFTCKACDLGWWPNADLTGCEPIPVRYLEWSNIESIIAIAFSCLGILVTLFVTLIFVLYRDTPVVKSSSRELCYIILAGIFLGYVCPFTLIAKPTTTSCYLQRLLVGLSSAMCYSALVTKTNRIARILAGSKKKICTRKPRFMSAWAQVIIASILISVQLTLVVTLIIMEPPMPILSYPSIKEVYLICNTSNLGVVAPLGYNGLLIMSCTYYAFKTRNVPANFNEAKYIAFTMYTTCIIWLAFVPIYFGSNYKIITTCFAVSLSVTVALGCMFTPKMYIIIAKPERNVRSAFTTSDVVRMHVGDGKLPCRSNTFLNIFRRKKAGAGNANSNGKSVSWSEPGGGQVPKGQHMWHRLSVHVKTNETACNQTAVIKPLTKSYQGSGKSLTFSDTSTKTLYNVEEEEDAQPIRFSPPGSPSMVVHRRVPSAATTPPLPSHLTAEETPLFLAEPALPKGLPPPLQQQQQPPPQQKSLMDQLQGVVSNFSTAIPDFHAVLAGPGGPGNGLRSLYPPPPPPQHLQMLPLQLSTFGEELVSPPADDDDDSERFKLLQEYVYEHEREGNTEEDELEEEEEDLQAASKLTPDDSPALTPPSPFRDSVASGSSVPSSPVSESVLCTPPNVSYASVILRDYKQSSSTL
For data set [2], the target named is Metabotropic glutamate receptor 8 (Homo sapiens, UniProt O00222). As to the kind of experiment: Agonist activity at mGlu8 receptor (unknown origin) expressed in human Flp-In-T-REx-293 cells by luciferase based GloSensor cAMP Assay. Format: functional, cell-based, HEK293. In outline:
(§1)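 Tetracycline-inducible Flp-In T-REx-293 cells stably carrying mGluR4, mGluR6 or mGluR8, grown in DMEM with 10% FBS, hygromycin B and blasticidin at 37 °C, 5% CO2. Gi/o-coupled receptor activation read as intracellular cAMP change by split-luciferase GloSensor biosensor. EC50 from four-parameter logistic fit of concentration–response curves; each assay run at least three times.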

For data set [3], the target named is Metabotropic glutamate receptor 6 (Homo sapiens, UniProt O15303). As to the kind of experiment: Agonist activity at mGlu6 receptor (unknown origin) expressed in human Flp-In-T-REx-293 cells by luciferase based GloSensor cAMP Assay. The data set is classed as functional, cell-based, HEK293. The method in brief:
as §1

In data set [4] the target is Metabotropic glutamate receptor 4 (Homo sapiens, UniProt Q14833). As to the kind of experiment: Agonist activity at mGlu4 receptor (unknown origin) expressed in human Flp-In-T-REx-293 cells by luciferase based GloSensor cAMP Assay. The data set is classed as functional, cell-based, HEK293. In outline: as §1
Metabotropic glutamate receptor 4, sequence (Q14833 whole entry): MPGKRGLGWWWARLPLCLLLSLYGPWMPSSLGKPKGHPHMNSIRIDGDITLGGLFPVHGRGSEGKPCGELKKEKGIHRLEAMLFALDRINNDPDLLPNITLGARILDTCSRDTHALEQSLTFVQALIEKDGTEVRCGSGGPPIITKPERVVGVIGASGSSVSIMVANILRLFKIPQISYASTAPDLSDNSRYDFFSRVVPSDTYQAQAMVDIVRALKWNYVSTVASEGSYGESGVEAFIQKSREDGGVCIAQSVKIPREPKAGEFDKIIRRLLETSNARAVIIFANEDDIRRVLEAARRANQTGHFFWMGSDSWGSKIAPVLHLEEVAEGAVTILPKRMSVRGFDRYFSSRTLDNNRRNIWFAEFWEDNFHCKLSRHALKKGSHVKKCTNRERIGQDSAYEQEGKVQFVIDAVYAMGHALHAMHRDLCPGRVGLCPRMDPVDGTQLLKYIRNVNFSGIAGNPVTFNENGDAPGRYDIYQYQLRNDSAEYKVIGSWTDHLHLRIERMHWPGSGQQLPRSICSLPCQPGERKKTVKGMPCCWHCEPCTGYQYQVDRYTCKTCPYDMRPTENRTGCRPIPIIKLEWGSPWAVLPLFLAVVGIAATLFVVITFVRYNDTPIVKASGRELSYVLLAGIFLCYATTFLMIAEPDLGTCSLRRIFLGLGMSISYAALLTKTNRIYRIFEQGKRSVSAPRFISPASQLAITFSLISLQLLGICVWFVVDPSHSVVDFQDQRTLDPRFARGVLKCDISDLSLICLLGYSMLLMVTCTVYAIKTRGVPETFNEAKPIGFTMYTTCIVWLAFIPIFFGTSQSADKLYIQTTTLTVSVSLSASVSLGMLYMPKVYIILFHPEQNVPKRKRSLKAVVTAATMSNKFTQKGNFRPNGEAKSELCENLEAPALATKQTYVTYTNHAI
Data set [5] concerns the target Metabotropic glutamate receptor 5 (Homo sapiens, UniProt P41594). Nature of the data set: Agonist activity at mGlu5 receptor (unknown origin) expressed in human Flp-In-T-REx-293 cells by Ca2+ mobilization assay.
Data set [6] in a line: in vivo. Particulars: cynomolgus monkey, whole blood and plasma.
A short description of data set [7]: in vivo. The conditions noted are these: cynomolgus monkey, plasma.
The nature of data set [8]: Unbound fraction in cynomolgus monkey plasma measured upto 140 mins by ultracentrifugation.

Metabotropic glutamate receptor 5, sequence (P41594 whole entry): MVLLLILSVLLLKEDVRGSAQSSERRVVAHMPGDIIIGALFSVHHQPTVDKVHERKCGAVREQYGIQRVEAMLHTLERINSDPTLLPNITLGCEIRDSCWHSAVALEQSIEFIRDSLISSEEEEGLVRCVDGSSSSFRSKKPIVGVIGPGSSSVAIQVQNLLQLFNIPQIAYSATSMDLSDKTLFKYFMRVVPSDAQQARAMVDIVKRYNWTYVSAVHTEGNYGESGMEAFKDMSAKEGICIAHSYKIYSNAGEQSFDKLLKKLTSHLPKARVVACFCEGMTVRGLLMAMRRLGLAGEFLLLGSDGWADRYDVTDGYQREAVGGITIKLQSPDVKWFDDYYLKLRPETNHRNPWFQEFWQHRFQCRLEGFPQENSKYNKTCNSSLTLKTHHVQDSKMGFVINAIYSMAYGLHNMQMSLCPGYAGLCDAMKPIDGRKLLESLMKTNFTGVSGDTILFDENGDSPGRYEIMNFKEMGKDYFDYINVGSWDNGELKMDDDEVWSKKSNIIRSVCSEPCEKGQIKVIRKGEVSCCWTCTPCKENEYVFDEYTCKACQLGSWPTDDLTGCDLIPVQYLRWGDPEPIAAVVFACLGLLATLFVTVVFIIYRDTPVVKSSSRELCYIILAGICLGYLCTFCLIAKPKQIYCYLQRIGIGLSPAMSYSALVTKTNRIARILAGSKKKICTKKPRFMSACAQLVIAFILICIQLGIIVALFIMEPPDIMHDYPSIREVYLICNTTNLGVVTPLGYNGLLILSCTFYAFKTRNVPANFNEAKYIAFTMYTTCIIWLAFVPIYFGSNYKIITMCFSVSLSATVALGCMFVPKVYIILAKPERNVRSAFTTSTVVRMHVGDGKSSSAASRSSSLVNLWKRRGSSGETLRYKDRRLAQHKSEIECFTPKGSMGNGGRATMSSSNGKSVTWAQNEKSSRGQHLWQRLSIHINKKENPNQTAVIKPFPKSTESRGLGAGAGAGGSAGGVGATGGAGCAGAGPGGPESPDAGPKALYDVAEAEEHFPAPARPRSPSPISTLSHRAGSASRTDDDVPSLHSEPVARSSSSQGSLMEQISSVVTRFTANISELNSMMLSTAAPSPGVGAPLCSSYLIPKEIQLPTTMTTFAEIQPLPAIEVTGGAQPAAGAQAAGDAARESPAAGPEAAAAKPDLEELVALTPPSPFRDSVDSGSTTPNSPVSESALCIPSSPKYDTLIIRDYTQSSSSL
Metabotropic glutamate receptor 8, sequence (O00222 whole entry): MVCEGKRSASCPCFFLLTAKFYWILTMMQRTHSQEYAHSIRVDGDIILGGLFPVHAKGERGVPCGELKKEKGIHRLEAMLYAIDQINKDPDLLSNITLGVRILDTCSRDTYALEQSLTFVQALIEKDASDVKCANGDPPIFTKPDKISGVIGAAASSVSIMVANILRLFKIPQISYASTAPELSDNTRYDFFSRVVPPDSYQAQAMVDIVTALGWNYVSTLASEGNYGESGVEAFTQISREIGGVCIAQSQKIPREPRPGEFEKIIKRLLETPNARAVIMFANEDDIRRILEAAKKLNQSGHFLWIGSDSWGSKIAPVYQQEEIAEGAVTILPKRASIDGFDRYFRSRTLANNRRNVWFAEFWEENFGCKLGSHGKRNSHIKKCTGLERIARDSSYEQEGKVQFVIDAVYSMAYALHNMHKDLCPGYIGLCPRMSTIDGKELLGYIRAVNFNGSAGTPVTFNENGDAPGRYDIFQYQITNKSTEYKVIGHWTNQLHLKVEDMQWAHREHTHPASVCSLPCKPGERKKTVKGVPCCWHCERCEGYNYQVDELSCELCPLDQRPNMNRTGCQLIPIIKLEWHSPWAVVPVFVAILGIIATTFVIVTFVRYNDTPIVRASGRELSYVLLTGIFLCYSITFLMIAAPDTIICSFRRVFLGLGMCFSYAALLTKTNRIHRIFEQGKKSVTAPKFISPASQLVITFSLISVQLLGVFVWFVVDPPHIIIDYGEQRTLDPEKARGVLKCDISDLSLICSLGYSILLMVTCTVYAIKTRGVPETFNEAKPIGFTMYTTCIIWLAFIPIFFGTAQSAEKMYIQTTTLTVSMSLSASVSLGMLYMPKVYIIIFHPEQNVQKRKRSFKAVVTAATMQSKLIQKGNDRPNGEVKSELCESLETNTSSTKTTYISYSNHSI
Metabotropic glutamate receptor 6, sequence (O15303 whole entry): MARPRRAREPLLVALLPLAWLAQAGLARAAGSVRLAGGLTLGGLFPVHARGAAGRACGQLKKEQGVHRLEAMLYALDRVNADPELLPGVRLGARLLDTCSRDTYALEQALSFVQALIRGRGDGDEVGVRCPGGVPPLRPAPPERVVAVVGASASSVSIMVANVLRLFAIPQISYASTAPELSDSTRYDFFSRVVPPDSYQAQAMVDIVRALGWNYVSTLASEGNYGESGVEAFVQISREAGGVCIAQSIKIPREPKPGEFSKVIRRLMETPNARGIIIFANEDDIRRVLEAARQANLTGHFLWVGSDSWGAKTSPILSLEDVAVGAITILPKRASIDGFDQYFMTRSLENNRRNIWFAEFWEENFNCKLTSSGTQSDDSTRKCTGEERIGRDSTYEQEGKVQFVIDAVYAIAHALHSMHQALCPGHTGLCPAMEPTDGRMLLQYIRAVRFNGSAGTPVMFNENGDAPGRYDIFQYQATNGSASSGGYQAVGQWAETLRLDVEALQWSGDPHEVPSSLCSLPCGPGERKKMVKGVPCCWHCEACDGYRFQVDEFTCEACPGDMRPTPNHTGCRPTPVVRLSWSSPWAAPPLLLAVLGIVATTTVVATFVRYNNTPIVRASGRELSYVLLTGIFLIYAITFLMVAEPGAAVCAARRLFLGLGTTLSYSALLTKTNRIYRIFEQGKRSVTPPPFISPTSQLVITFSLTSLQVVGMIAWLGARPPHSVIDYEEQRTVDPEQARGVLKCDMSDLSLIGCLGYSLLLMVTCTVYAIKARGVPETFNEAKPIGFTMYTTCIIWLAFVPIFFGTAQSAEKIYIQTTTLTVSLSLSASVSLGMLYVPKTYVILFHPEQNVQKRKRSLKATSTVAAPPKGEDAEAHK

Consider `Fc1ccc(N2CCN(Cc3cc(C(F)(F)F)cn4c(CC5CC5)nnc34)CC2)c(F)c1`, for which the EC50 in data set [1], in data set [2], in data set [3], in data set [4] and in data set [5] was more than 10 µM in each case.
As for `Fc1ccccc1N1CCN(Cc2ccn3c(CC4CC4)nnc3c2C(F)(F)F)CC1`, the EC50 in data set [1], in data set [2], in data set [3], in data set [4] and in data set [5] was more than 10 µM each time.
Take `O=C(c1cnc2c(cnn2CC2CC2)c1C(F)(F)F)N1CCN(c2ccc(F)cc2F)CC1`: the EC50 in data set [1], in data set [2], in data set [3], in data set [4] and in data set [5] was more than 1 µM in each case.
With `FC(F)(F)c1c(CN2CCC(c3ccc([18F])cc3Cl)CC2)ccn2c(CC3CC3)nnc12`, in the data set “in vivo [6]”, the blood plasma ratio at 11 min turned out to be 1.12. Moreover, in “in vivo [7]”, the fraction remaining – broadly, what is left of the initial amount, in per cent – at 1.5 h turned out to be 49.3%. The fraction unbound – broadly, the share of the substance not bound to proteins or other matrix – at 2.333 h in data set [8] stood at 0.12.
`Fc1ccc(N2CCN(Cc3ccn4c(CC5CC5)nnc4c3C(F)(F)F)CC2)c(Cl)c1`: the EC50 in data set [1], in data set [2], in data set [3], in data set [4] and in data set [5] was more than 10 µM each time.
Regarding `Fc1cc(Cl)ccc1N1CCN(Cc2ccn3c(CC4CC4)nnc3c2C(F)(F)F)CC1`, the EC50 in data set [1], in data set [2], in data set [3], in data set [4] and in data set [5] was more than 10 µM in each case.
